Assay results reported in ChEMBL document CHEMBL1139382, “6-Methoxy-N-alkyl isatin acylhydrazone derivatives as a novel series of potent selective cannabinoid receptor 2 inverse agonists: design, synthesis, and binding mode prediction” (J Med Chem, 2009).
The source made the active and inactive calls.

Key:
Cannabinoid receptor 2 [1] = molecular target: T1, Cannabinoid receptor 2 (Homo sapiens, UniProt P34972); experiment: Inverse agonist activity at human recombinant CB2 receptor expressed CHO cells membrane by [35S]GTPgamma binding assay relative to 2-((1R,2R,5R)-5-hydroxy-2-(3-hydroxypropyl)cyclohexyl)-5-(2-methyloctan-2-yl)phenol; assay type: functional, cell membranes
Procedure, shortened: (§1)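 GTPγ[35S] binding in CHO membranes expressing recombinant hCB1 or hCB2. Membranes preincubated with GDP (30 μM solution) on ice for at least 15 min, then mixed with GTPγ[35S] and WGA SPA beads. Incubated 1 h at room temperature, centrifuged, held 1 h more, then counted. Eight concentrations (0.001–10 μM) in duplicate, reported as the mean of two. Emax expressed as % of the reference agonist.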

Cannabinoid receptor 1 [2] = molecular target: T2, Cannabinoid receptor 1 (Homo sapiens, UniProt P21554); experiment: Inverse agonist activity at human recombinant CB1 receptor expressed CHO cells membrane by [35S]GTPgamma binding assay; assay type: functional, cell membranes; procedure, shortened: as §1
Rattus norvegicus [3] = experiment: Antiallodynic activity in Sprague-Dawley rat L5/L6 spinal nerve tight ligated neuropathic pain model assessed as paw withdrawal threshold at 10 mg/kg, ip […] ipsilateral injured paw; assay type: functional, organism-based; design: dose 10 mg/kg
Procedure, shortened: (§2)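 Adult male Sprague–Dawley rats (120–150 g). Left L5 and L6 spinal nerves tightly ligated with 6–0 silk under isoflurane. Tested 10–14 days after ligation. Drugs given ip. Vehicle was N-methylpyrrolidone 30%, propylene glycol 30%, ethanol 10%, Cremophor 10% and water. For […], given 15 min before the ip CB2 agonist. Von Frey up–down 50% withdrawal threshold (cutoff 15 g) and %MPE, n = 5 per group.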

Cannabinoid receptor 2 [4] = molecular target: T1, Cannabinoid receptor 2; experiment: Inverse agonist activity at CB2 receptor; assay type: functional; procedure, shortened: as §1
Cannabinoid receptor 2 [5] = molecular target: T1, Cannabinoid receptor 2; experiment: Binding affinity to CB2 receptor by competition binding assay
Procedure, shortened: (§3)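 Competition binding on membranes of CHO-K1 cells expressing hCB2 (0.25 μg protein/well). Buffer was 50 mM Tris pH 7.4, 2.5 mM EDTA, 0.5% BSA, with 1 nM [3H]-labelled reference ligand. Nonspecific binding defined with 10 μM unlabelled ligand. Incubated 60 min at 30 °C, then filtered and counted by liquid scintillation. Duplicates at several concentrations. IC50 from a one-site fit, converted to Ki by Cheng–Prusoff.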

Cannabinoid receptor 2 [6] = molecular target: T1, Cannabinoid receptor 2; experiment: Binding affinity to CB2 receptor; procedure, shortened: as §3
Cannabinoid receptor 2 [7] = molecular target: T1, Cannabinoid receptor 2; experiment: Inverse agonist activity at human recombinant CB2 receptor expressed CHO cells membrane by [35S]GTPgamma binding assay; assay type: functional, cell membranes; procedure, shortened: as §1
Cannabinoid receptor 1 [8] = molecular target: T2, Cannabinoid receptor 1; experiment: Inverse agonist activity at human recombinant CB1 receptor expressed CHO cells membrane by [35S]GTPgamma binding assay relative to 2-((1R,2R,5R)-5-hydroxy-2-(3-hydroxypropyl)cyclohexyl)-5-(2-methyloctan-2-yl)phenol; assay type: functional, cell membranes; procedure, shortened: as §1
Cannabinoid receptor 2 [9] = molecular target: T1, Cannabinoid receptor 2; experiment: Agonist activity at human CB2 receptor expressed CHO cells by [35S]GTPgamma binding assay; assay type: functional, cell-based
Cannabinoid receptor 2 [10] = molecular target: T1, Cannabinoid receptor 2; experiment: Displacement of [3H] 2-((1R,2R,5R)-5-hydroxy-2-(3-hydroxypropyl)cyclohexyl)-5-(2-methyloctan-2-yl)phenol from human CB2 receptor expressed CHO-K1 cells by liquid scintillation counting; assay type: cell-based; procedure, shortened: as §3
Rattus norvegicus [11] = experiment: Inhibition of (3-benzyl-3-methyl-2,3-dihydrobenzofuran-6-yl)(piperidin-1-yl)methanone-induced antiallodynic activity in L5/L6 spinal nerve tight ligated neuropathic pain Sprague-Dawley rat model assessed as paw withdrawal threshold at 10 mg/kg, ip administered 15 mins before 3-benzyl-3-methyl-2,3-dihydrobenzofuran-6-yl)(piperidin-1-yl)methanone challenge; assay type: functional, organism-based; design: dose 10 mg/kg; procedure, shortened: as §2

T2 sequence (P21554 whole entry): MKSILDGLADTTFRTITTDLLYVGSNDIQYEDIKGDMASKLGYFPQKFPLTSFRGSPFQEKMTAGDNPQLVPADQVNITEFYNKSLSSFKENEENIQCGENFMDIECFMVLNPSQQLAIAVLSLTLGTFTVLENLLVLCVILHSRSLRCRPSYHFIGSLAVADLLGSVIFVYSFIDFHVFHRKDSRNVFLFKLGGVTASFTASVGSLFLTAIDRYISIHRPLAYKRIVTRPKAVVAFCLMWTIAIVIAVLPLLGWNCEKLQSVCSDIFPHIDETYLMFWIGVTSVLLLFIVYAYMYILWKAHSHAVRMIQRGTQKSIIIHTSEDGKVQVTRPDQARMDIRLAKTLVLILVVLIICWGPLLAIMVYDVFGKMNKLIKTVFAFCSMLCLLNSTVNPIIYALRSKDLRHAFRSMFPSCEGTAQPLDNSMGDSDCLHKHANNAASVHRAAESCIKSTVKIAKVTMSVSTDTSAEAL
T1 sequence (P34972 whole entry): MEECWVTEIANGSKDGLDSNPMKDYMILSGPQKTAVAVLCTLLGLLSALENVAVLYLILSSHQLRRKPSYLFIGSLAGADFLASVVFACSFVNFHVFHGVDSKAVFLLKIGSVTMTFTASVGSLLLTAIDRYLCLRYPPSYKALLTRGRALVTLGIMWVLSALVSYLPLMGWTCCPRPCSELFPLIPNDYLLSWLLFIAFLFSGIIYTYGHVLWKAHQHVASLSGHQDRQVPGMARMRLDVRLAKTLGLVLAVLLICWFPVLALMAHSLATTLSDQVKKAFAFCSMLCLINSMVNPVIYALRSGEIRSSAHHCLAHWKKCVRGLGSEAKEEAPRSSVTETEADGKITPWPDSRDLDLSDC

COc1ccc2c(c1)N(Cc1ccccc1)C(=O)/C2=N\NC(=O)c1ccccc1
Emax (Cannabinoid receptor 2 [1]): -96% | EC50 (Cannabinoid receptor 1 [2]): > 10000 nM

CC1(Cc2ccccc2)COc2cc(C(=O)N3CCCCC3)ccc21 (centres undefined)
Activity (Rattus norvegicus [3]): Active

CCCCN1C(=O)/C(=N\NC(=O)c2ccccc2)c2ccc(OC)cc21
Emax (Cannabinoid receptor 2 [1]): -95% | EC50 (Cannabinoid receptor 1 [2]): > 10000 nM

CN(c1ccc2c(c1)nc(Cc1ccc3c(c1)CCO3)n2CC1CCCCC1)S(=O)(=O)c1ccccc1
EC50 (Cannabinoid receptor 2 [4]): 2.2 nM | Ki (Cannabinoid receptor 2 [5]): 1.2 nM | Activity (Cannabinoid receptor 2 [6]): 0.7 nM

CCCCCN1C(=O)/C(=N\NC(=O)OC(C)(C)C)c2ccc(OC)cc21
EC50 (Cannabinoid receptor 2 [7]): 15.9 nM | Emax (Cannabinoid receptor 2 [1]): -97% | EC50 (Cannabinoid receptor 1 [2]): > 10000 nM

CCCCCN1C(=O)/C(=N\NC(=O)C2CCCCC2)c2ccc(OC)cc21
EC50 (Cannabinoid receptor 2 [7]): 28.7 nM | Emax (Cannabinoid receptor 2 [1]): -105% | EC50 (Cannabinoid receptor 1 [2]): > 10000 nM

CCCCCN1C(=O)/C(=N\NC(=O)CC(C)C)c2ccc(OC)cc21
EC50 (Cannabinoid receptor 2 [7]): 11.7 nM | Emax (Cannabinoid receptor 2 [1]): -78% | EC50 (Cannabinoid receptor 1 [2]): > 10000 nM

COCCN1C(=O)/C(=N\NC(=O)c2ccccc2)c2ccc(OC)cc21
EC50 (Cannabinoid receptor 2 [7]): 492 nM | Emax (Cannabinoid receptor 2 [1]): -60% | EC50 (Cannabinoid receptor 1 [2]): > 10000 nM

CCCCCN1C(=O)/C(=N\NC(=O)CN2CCOCC2)c2ccc(OC)cc21
EC50 (Cannabinoid receptor 2 [7]): 13.3 nM | Emax (Cannabinoid receptor 2 [1]): -80% | EC50 (Cannabinoid receptor 1 [2]): > 10000 nM

CCCCCN1C(=O)/C(=N\NC(=O)C(C)(C)C)c2ccc(OC)cc21
EC50 (Cannabinoid receptor 2 [7]): 10 nM | Emax (Cannabinoid receptor 2 [1]): -78% | EC50 (Cannabinoid receptor 1 [2]): > 10000 nM

CCCCCN1C(=O)/C(=N\NC(=O)c2ccccc2)c2ccc(OC)cc21
Emax (Cannabinoid receptor 2 [1]): -108% | Emax (Cannabinoid receptor 1 [8]): 41% | EC50 (Cannabinoid receptor 1 [2]): 263 nM

COc1ccc(C(=O)c2c(C)n(CCN3CCOCC3)c3cc(I)ccc23)cc1
EC50 (Cannabinoid receptor 2 [9]): 76.6 nM

CCCCCN1C(=O)/C(=N\NC(=O)CC2CCCCC2)c2ccc(OC)cc21
EC50 (Cannabinoid receptor 2 [7]): 43 nM | Emax (Cannabinoid receptor 2 [1]): -88% | EC50 (Cannabinoid receptor 1 [2]): > 10000 nM

CCCCCN1C(=O)/C(=N\NC(=O)C(C)(C)O)c2ccc(OC)cc21
EC50 (Cannabinoid receptor 2 [7]): 14.7 nM | Emax (Cannabinoid receptor 2 [1]): -99% | EC50 (Cannabinoid receptor 1 [2]): > 10000 nM

CCCCCCN1C(=O)/C(=N\NC(=O)c2ccccc2)c2ccc(OC)cc21
Ki (Cannabinoid receptor 2 [10]): 89.9 nM | EC50 (Cannabinoid receptor 2 [7]): 88.2 nM | Emax (Cannabinoid receptor 2 [1]): -92% | EC50 (Cannabinoid receptor 1 [2]): > 10000 nM | Ki (Cannabinoid receptor 2 [6]): 89.9 nM | Activity (Rattus norvegicus [11]): Active

COc1ccc2c(c1)N(CC1CCCCC1)C(=O)/C2=N\NC(=O)C1CCCCC1
EC50 (Cannabinoid receptor 2 [7]): 71.6 nM | Emax (Cannabinoid receptor 2 [1]): -69% | EC50 (Cannabinoid receptor 1 [2]): > 10000 nM

COc1ccc2c(c1)N(CC1CCCCC1)C(=O)/C2=N\NC(=O)c1ccccc1
Emax (Cannabinoid receptor 2 [1]): -82% | Emax (Cannabinoid receptor 1 [8]): 40.8%

COc1ccc2c(c1)N(CCC1CCCCC1)C(=O)/C2=N\NC(=O)c1ccccc1
Emax (Cannabinoid receptor 2 [1]): -104% | EC50 (Cannabinoid receptor 1 [2]): > 10000 nM
